Columns and labels:
[1] = target: T1, Toll-like receptor 9 (Homo sapiens) (UniProt Q9NR96); experiment: Induction of TLR9-mediated immune stimulation in human PBMC assessed as IP10 production at 10 ug/ml after 24 hrs by luminex multiplex assay (RVb = 0.00 ng/ml)
T1 sequence (whole entry): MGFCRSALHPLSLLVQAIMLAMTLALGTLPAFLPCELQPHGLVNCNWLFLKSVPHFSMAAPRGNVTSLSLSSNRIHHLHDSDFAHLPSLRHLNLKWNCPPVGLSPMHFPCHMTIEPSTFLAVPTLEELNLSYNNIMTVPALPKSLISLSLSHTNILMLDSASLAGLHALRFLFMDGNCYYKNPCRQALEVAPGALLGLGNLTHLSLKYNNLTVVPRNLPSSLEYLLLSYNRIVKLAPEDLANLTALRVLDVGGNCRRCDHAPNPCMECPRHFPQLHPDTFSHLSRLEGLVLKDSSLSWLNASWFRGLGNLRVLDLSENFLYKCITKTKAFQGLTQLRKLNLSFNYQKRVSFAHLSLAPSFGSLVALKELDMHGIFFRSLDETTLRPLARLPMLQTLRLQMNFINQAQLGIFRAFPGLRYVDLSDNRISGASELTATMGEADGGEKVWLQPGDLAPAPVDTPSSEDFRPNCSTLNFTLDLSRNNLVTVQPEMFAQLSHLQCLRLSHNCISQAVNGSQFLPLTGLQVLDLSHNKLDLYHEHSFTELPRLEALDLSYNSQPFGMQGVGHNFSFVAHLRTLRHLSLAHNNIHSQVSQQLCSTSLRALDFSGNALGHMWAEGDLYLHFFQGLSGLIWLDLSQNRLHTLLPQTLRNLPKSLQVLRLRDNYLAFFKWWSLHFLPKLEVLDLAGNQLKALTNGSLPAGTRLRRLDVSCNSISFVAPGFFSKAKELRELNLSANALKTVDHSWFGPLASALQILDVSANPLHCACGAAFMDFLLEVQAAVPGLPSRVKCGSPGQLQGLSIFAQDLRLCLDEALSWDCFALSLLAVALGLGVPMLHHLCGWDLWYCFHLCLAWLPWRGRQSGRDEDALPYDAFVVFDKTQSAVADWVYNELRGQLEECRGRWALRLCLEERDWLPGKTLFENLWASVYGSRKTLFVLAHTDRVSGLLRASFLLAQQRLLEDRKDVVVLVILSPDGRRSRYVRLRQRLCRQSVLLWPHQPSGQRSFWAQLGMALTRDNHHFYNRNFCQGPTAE

[2] = target: T1, Toll-like receptor 9 (Homo sapiens); experiment: Induction of TLR9-mediated immune stimulation in human PBMC assessed as IP10 production at 2 ug/ml after 24 hrs by luminex multiplex assay (RVb = 0.00 ng/ml)
[3] = target: T1, Toll-like receptor 9 (Homo sapiens); experiment: Induction of TLR9-mediated immune stimulation in human PBMC assessed as MCP1 production at 10 ug/ml after 24 hrs by luminex multiplex assay (RVb = 0.08 +/- 0.02 ng/ml)
[4] = target: T1, Toll-like receptor 9 (Homo sapiens); experiment: Induction of TLR9-mediated immune stimulation in human PBMC assessed as IL6 production at 10 ug/ml after 24 hrs by luminex multiplex assay (RVb = 0.01 ng/ml)
[5] = target: T1, Toll-like receptor 9 (Homo sapiens); experiment: Induction of TLR9-mediated immune stimulation in human PBMC assessed as MIP1alpha production at 10 ug/ml after 24 hrs by luminex multiplex assay (RVb = 0.01 ng/ml)
[6] = target: T1, Toll-like receptor 9 (Homo sapiens); experiment: Induction of TLR9-mediated immune stimulation in human PBMC assessed as MIP1beta production at 2 ug/ml after 24 hrs by luminex multiplex assay (RVb = 0.03 +/- 0.02 ng/ml)
[7] = target: T1, Toll-like receptor 9 (Homo sapiens); experiment: Induction of TLR9-mediated immune stimulation in human PBMC assessed as MCP1 production at 2 ug/ml after 24 hrs by luminex multiplex assay (RVb = 0.08 +/- 0.02 ng/ml)
[8] = target: T2, Toll-like receptor 9 (Mus musculus) (UniProt Q9EQU3); experiment: Induction of TLR9-mediated IL6 production in C57BL/6 mouse spleen cells after 24 hrs by ELISA; assay type: cell-based
T2 sequence (whole entry): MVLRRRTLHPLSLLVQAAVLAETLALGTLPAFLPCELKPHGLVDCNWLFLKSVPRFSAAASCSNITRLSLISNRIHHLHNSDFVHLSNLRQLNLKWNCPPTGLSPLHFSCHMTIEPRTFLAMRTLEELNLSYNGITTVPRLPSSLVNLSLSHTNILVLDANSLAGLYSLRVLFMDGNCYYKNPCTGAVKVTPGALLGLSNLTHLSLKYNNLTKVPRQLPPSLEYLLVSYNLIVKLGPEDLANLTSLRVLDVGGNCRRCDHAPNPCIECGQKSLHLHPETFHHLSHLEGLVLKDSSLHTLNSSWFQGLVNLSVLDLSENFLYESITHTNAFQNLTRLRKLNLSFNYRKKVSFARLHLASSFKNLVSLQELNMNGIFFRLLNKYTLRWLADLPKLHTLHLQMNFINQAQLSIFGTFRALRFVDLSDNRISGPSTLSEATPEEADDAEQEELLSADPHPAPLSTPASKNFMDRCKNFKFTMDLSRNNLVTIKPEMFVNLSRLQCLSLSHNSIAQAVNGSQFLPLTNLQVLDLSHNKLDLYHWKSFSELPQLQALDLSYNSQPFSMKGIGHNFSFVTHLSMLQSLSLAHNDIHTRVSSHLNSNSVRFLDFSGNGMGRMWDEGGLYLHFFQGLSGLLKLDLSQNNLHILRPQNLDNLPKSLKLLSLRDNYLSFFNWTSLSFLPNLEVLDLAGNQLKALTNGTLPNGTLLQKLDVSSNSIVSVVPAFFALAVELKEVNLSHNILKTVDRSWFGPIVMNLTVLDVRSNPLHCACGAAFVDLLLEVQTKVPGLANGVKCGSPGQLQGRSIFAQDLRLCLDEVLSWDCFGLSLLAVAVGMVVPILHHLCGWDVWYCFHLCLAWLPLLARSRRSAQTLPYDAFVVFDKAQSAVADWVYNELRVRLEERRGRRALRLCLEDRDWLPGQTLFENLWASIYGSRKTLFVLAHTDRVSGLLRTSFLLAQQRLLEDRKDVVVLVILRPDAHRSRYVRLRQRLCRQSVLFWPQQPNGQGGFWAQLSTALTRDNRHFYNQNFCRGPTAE
In short: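 C57BL/6 mouse spleen cells were cultured with agonists at 0.1, 0.3, 1, 3 and 10 μg/mL for 24 h. Secreted IL-12 and IL-6 in the supernatants were measured by ELISA. Values are averages of triplicate wells from one representative of at least two independent experiments.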

[9] = target: T1, Toll-like receptor 9 (Homo sapiens); experiment: Induction of TLR9-mediated immune stimulation in human PBMC assessed as IL1Ralpha production at 2 ug/ml after 24 hrs by luminex multiplex assay (RVb = 0.12 +/- 0.03 ng/ml)
[10] = target: T1, Toll-like receptor 9 (Homo sapiens); experiment: Induction of TLR9-mediated immune stimulation in human PBMC assessed as IL12 production at 10 ug/ml after 24 hrs by luminex multiplex assay (RVb = 0.00 ng/ml)
[11] = target: T1, Toll-like receptor 9 (Homo sapiens); experiment: Induction of TLR9-mediated immune stimulation in human PBMC assessed as IL1Ralpha production at 10 ug/ml after 24 hrs by luminex multiplex assay (RVb = 0.12 +/- 0.03 ng/ml)

Activity [1] | Activity [2] | Activity [3] | Activity [4] | Activity [5] | Activity [6] | Activity [7] | Activity [8] | Activity [9] | Activity [10] | Activity [11] | SMILES
0.03 ng/mL | 0.01 ng/mL | 9.5 ng/mL | 0.89 ng/mL | 0.76 ng/mL | 0.12 ng/mL | 0.25 ng/mL | Dose-dependent effect | 14.2 ng/mL | 0.21 ng/mL | 109 ng/mL | Cc1cn([C@H]2C[C@H](O[C@@H]3C[C@@H](O)C[C@@H](OP(=O)(S)O[C@H]4C[C@H](n5cc(C)c(=O)[nH]c5=O)O[C@@H]4COP(=O)(S)O[C@H]4[C@@H](O)[C@H](n5ccc(N)nc5=O)O[C@@H]4COP(=O)(S)O[C@H]4C[C@H](n5cc(C)c(=O)[nH]c5=O)O[C@@H]4COP(=O)(S)O[C@H]4C[C@H](n5cc(C)c(=O)[nH]c5=O)O[C@@H]4COP(=O)(S)O[C@H]4C[C@H](n5ccc6c(=O)[nH]c(N)nc65)O[C@@H]4COP(=O)(S)O[C@H]4[C@@H](O)[C@H](n5ccc(N)nc5=O)O[C@@H]4COP(=O)(S)O[C@H]4C[C@H](n5cc(C)c(=O)[nH]c5=O)O[C@@H]4COP(=O)(S)O[C@H]4[C@@H](O)[C@H](n5cnc6c(=O)[nH]c(N)nc65)O[C@@H]4COP(=O)(S)O[C@H]4C[C@H](n5cc(C)c(=O)[nH]c5=O)O[C@@H]4COP(=O)(S)O[C@H]4[C@@H](O)[C@H](n5ccc(N)nc5=O)O[C@@H]4COP(=O)(S)O[C@H]4C[C@H](n5cc(C)c(=O)[nH]c5=O)O[C@@H]4CO)C3)[C@@H](COP(=O)(S)O[C@H]3[C@@H](O)[C@H](n4ccc(N)nc4=O)O[C@@H]3COP(=O)(S)O[C@H]3C[C@H](n4cc(C)c(=O)[nH]c4=O)O[C@@H]3COP(=O)(S)O[C@H]3C[C@H](n4cc(C)c(=O)[nH]c4=O)O[C@@H]3COP(=O)(S)O[C@H]3C[C@H](n4ccc5c(=O)[nH]c(N)nc54)O[C@@H]3COP(=O)(S)O[C@H]3[C@@H](O)[C@H](n4ccc(N)nc4=O)O[C@@H]3COP(=O)(S)O[C@H]3C[C@H](n4cc(C)c(=O)[nH]c4=O)O[C@@H]3COP(=O)(S)O[C@H]3[C@@H](O)[C@H](n4cnc5c(=O)[nH]c(N)nc54)O[C@@H]3COP(=O)(S)O[C@H]3C[C@H](n4cc(C)c(=O)[nH]c4=O)O[C@@H]3COP(=O)(S)O[C@H]3[C@@H](O)[C@H](n4ccc(N)nc4=O)O[C@@H]3COP(=O)(S)O[C@H]3C[C@H](n4cc(C)c(=O)[nH]c4=O)O[C@@H]3CO)O2)c(=O)[nH]c1=O (some centres not stated)
0.04 ng/mL | 0.03 ng/mL | 3.31 ng/mL | 0.58 ng/mL | 0.27 ng/mL | 0.11 ng/mL | 0.25 ng/mL | Dose-dependent effect | 10.7 ng/mL | 0.19 ng/mL | 83.9 ng/mL | Cc1cn([C@H]2C[C@H](OCCOCCOCCOCCOCCOCCOP(=O)(S)O[C@H]3C[C@H](n4cc(C)c(=O)[nH]c4=O)O[C@@H]3COP(=O)(S)O[C@H]3[C@@H](O)[C@H](n4ccc(N)nc4=O)O[C@@H]3COP(=O)(S)O[C@H]3C[C@H](n4cc(C)c(=O)[nH]c4=O)O[C@@H]3COP(=O)(S)O[C@H]3C[C@H](n4cc(C)c(=O)[nH]c4=O)O[C@@H]3COP(=O)(S)O[C@H]3C[C@H](n4ccc5c(=O)[nH]c(N)nc54)O[C@@H]3COP(=O)(S)O[C@H]3[C@@H](O)[C@H](n4ccc(N)nc4=O)O[C@@H]3COP(=O)(S)O[C@H]3C[C@H](n4cc(C)c(=O)[nH]c4=O)O[C@@H]3COP(=O)(S)O[C@H]3[C@@H](O)[C@H](n4cnc5c(=O)[nH]c(N)nc54)O[C@@H]3COP(=O)(S)O[C@H]3C[C@H](n4cc(C)c(=O)[nH]c4=O)O[C@@H]3COP(=O)(S)O[C@H]3[C@@H](O)[C@H](n4ccc(N)nc4=O)O[C@@H]3COP(=O)(S)O[C@H]3C[C@H](n4cc(C)c(=O)[nH]c4=O)O[C@@H]3CO)[C@@H](COP(=O)(S)O[C@H]3[C@@H](O)[C@H](n4ccc(N)nc4=O)O[C@@H]3COP(=O)(S)O[C@H]3C[C@H](n4cc(C)c(=O)[nH]c4=O)O[C@@H]3COP(=O)(S)O[C@H]3C[C@H](n4cc(C)c(=O)[nH]c4=O)O[C@@H]3COP(=O)(S)O[C@H]3C[C@H](n4ccc5c(=O)[nH]c(N)nc54)O[C@@H]3COP(=O)(S)O[C@H]3[C@@H](O)[C@H](n4ccc(N)nc4=O)O[C@@H]3COP(=O)(S)O[C@H]3C[C@H](n4cc(C)c(=O)[nH]c4=O)O[C@@H]3COP(=O)(S)O[C@H]3[C@@H](O)[C@H](n4cnc5c(=O)[nH]c(N)nc54)O[C@@H]3COP(=O)(S)O[C@H]3C[C@H](n4cc(C)c(=O)[nH]c4=O)O[C@@H]3COP(=O)(S)O[C@H]3[C@@H](O)[C@H](n4ccc(N)nc4=O)O[C@@H]3COP(=O)(S)O[C@H]3C[C@H](n4cc(C)c(=O)[nH]c4=O)O[C@@H]3CO)O2)c(=O)[nH]c1=O (some centres not stated)

— ChEMBL document CHEMBL1157912, “Impact of nature and length of linker incorporated in agonists on toll-like receptor 9-mediated immune responses” (J Med Chem, 2010)
